In BindingDB's records for doi:10.1021/acs.jmedchem.0c01922 (University of Toronto Mississauga, 2021):

Target: T1, Histone deacetylase 11 (Homo sapiens, UniProt Q96DB2)
T1 sequence (Q96DB2 whole entry): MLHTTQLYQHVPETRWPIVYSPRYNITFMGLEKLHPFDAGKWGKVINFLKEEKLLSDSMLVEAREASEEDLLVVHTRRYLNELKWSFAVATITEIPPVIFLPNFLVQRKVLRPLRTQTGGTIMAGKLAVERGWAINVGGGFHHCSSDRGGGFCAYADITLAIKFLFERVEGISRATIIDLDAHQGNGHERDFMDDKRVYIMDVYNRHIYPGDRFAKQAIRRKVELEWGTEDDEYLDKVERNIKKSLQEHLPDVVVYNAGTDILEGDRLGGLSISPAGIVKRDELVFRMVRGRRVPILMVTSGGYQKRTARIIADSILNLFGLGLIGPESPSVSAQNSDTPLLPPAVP
Assay: Inhibition of full length human HDAC11 using FAM-labeled acetylated peptide as substrate by electrophoretic mobility shift assay
Method in brief: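 Full-length human HDAC isoform enzymatic assay by electrophoretic mobility shift, using a FAM-labelled acetylated peptide substrate. […] Values are the mean of duplicate experiments with 95% confidence intervals.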

IC50: > 1 µM
SMILES: O=C(NO)c1ccc(CN(Cc2cccnc2)S(=O)(=O)c2cc(F)c(F)c(F)c2F)cc1
